What was measured:
Aspergillus flavus [1] = test: Antifungal activity against Aspergillus flavus using 1 x 10^5 spore/100 uL after 72 hrs by microdilution method; format: functional
Escherichia coli = test: Antibacterial activity against Escherichia coli using 1 x 10^4 CFU/ml inoculum after 24 hrs by microdilution method; format: functional
[2] = Antifungal activity against Trichoderma reesei using 1 x 10^5 spore/100 uL after 72 hrs by microdilution method; format: functional
Summary of the method: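 Spores washed from malt agar cultures with sterile 0.85% saline plus 0.1% Tween 80, adjusted to about 1.0×10^5 per 100 µl well. Compounds from a 1 mg/ml DMSO stock were serially diluted in malt broth with inoculum in 96-well plates and incubated 72 h at 28 °C. MIC is the lowest concentration with no visible growth under a binocular microscope. DMSO served as negative control.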

Pseudomonas aeruginosa = test: Antibacterial activity against Pseudomonas aeruginosa using 1 x 10^4 CFU/ml inoculum after 24 hrs by microdilution method; format: functional
Curvularia australiensis [3] = test: Antifungal activity against Drechslera australiensis using 1 x 10^5 spore/100 uL assessed as 99.5% fungal killing of original inoculum after 72 hrs by microdilution method; format: functional
Bacillus subtilis = test: Antibacterial activity against Bacillus subtilis using 1 x 10^4 CFU/ml inoculum after 24 hrs by microdilution method; format: functional
Trichoderma viride [4] = test: Antifungal activity against Trichoderma viride using 1 x 10^5 spore/100 uL assessed as 99.5% fungal killing of original inoculum after 72 hrs by microdilution method; format: functional
[5] = Antifungal activity against Trichoderma reesei using 1 x 10^5 spore/100 uL assessed as 99.5% fungal killing of original inoculum after 72 hrs by microdilution method; format: functional
Bacillus thuringiensis = test: Antibacterial activity against Bacillus thuringiensis using 1 x 10^4 CFU/ml inoculum after 24 hrs by microdilution method; format: functional
Aspergillus flavus [6] = test: Antifungal activity against Aspergillus flavus using 1 x 10^5 spore/100 uL assessed as 99.5% fungal killing of original inoculum after 72 hrs by microdilution method; format: functional
Aspergillus niger [7] = test: Antifungal activity against Aspergillus niger using 1 x 10^5 spore/100 uL after 72 hrs by microdilution method; format: functional
Curvularia australiensis [8] = test: Antifungal activity against Drechslera australiensis using 1 x 10^5 spore/100 uL after 72 hrs by microdilution method; format: functional
Salmonella typhi = test: Antibacterial activity against Salmonella typhi using 1 x 10^4 CFU/ml inoculum after 24 hrs by microdilution method; format: functional, Salmonella enterica subsp. enterica serovar Typhi
Aspergillus niger [9] = test: Antifungal activity against Aspergillus niger using 1 x 10^5 spore/100 uL assessed as 99.5% fungal killing of original inoculum after 72 hrs by microdilution method; format: functional
Trichoderma viride [10] = test: Antifungal activity against Trichoderma viride using 1 x 10^5 spore/100 uL after 72 hrs by microdilution method; format: functional
Aspergillus fumigatus [11] = test: Antifungal activity against Aspergillus fumigatus using 1 x 10^5 spore/100 uL assessed as 99.5% fungal killing of original inoculum after 72 hrs by microdilution method; format: functional
Staphylococcus aureus = test: Antibacterial activity against Staphylococcus aureus using 1 x 10^4 CFU/ml inoculum after 24 hrs by microdilution method; format: functional
Bacillus cereus = test: Antibacterial activity against Bacillus cereus using 1 x 10^4 CFU/ml inoculum after 24 hrs by microdilution method; format: functional
Aspergillus fumigatus [12] = test: Antifungal activity against Aspergillus fumigatus using 1 x 10^5 spore/100 uL after 72 hrs by microdilution method; format: functional

SMILES	MIC (Aspergillus flavus [1])	MIC (Escherichia coli)	MIC [2]	MIC (Pseudomonas aeruginosa)	MFC (Curvularia australiensis [3])	MIC (Bacillus subtilis)	MFC (Trichoderma viride [4])	MFC [5]	MIC (Bacillus thuringiensis)	MFC (Aspergillus flavus [6])	MIC (Aspergillus niger [7])	MIC (Curvularia australiensis [8])	MIC (Salmonella typhi)	MFC (Aspergillus niger [9])	MIC (Trichoderma viride [10])	MFC (Aspergillus fumigatus [11])	MIC (Staphylococcus aureus)	MIC (Bacillus cereus)	MIC (Aspergillus fumigatus [12])
C/C(=N\NC(=O)C1=C(O)c2ccccc2S(=O)(=O)N1C)c1ccc(I)cc1	89.8 ×10⁻² umol	29.3 ×10⁻² umol	70.1 ×10⁻² µmol	30.5 ×10⁻² umol	150.6 ×10⁻² umol	9.3 ×10⁻² umol	139.2 ×10⁻² umol	123 ×10⁻² µmol	9.2 ×10⁻² umol	190.7 ×10⁻² umol	91.4 ×10⁻² umol	74 ×10⁻² umol	33.2 ×10⁻² umol	198.4 ×10⁻² umol	71.1 ×10⁻² umol	159.8 ×10⁻² umol	28 ×10⁻² umol	9 ×10⁻² umol	81.9 ×10⁻² umol
C/C(=N\NC(=O)C1=C(O)c2ccccc2S(=O)(=O)N1)c1cccc(O)c1	>100 ×10⁻² umol	19.7 ×10⁻² umol	> 100 ×10⁻² µmol	21.2 ×10⁻² umol	>200 ×10⁻² umol	4.6 ×10⁻² umol	>200 ×10⁻² umol	> 200 ×10⁻² µmol	4.4 ×10⁻² umol	>200 ×10⁻² umol	>100 ×10⁻² umol	>100 ×10⁻² umol	23.5 ×10⁻² umol	>200 ×10⁻² umol	>100 ×10⁻² umol	>200 ×10⁻² umol	18.4 ×10⁻² umol	4.5 ×10⁻² umol	>100 ×10⁻² umol
C/C(=N\NC(=O)C1=C(O)c2ccccc2S(=O)(=O)N1)c1ccc(F)cc1F	76.4 ×10⁻² umol	29.2 ×10⁻² umol	69 ×10⁻² µmol	30.6 ×10⁻² umol	145.7 ×10⁻² umol	8 ×10⁻² umol	139.6 ×10⁻² umol	138 ×10⁻² µmol	8.2 ×10⁻² umol	168.7 ×10⁻² umol	76.6 ×10⁻² umol	72.3 ×10⁻² umol	33.2 ×10⁻² umol	160.3 ×10⁻² umol	72 ×10⁻² umol	118.2 ×10⁻² umol	28.1 ×10⁻² umol	7.8 ×10⁻² umol	69.8 ×10⁻² umol
C/C(=N\NC(=O)C1=C(O)c2ccccc2S(=O)(=O)N1)c1ccc(O)cc1	>100 ×10⁻² umol	21.3 ×10⁻² umol	> 100 ×10⁻² µmol	22.6 ×10⁻² umol	>200 ×10⁻² umol	4.9 ×10⁻² umol	>200 ×10⁻² umol	> 200 ×10⁻² µmol	5 ×10⁻² umol	>200 ×10⁻² umol	>100 ×10⁻² umol	>100 ×10⁻² umol	25.2 ×10⁻² umol	>200 ×10⁻² umol	>100 ×10⁻² umol	>200 ×10⁻² umol	19 ×10⁻² umol	4.8 ×10⁻² umol	>100 ×10⁻² umol
C/C(=N\NC(=O)C1=C(O)c2ccccc2S(=O)(=O)N1C)c1ccc(Cl)cc1	81.7 ×10⁻² umol	31 ×10⁻² umol	62.2 ×10⁻² µmol	32.3 ×10⁻² umol	128.6 ×10⁻² umol	11.6 ×10⁻² umol	134.4 ×10⁻² umol	124 ×10⁻² µmol	12.3 ×10⁻² umol	162.3 ×10⁻² umol	82 ×10⁻² umol	64.3 ×10⁻² umol	–	166.4 ×10⁻² umol	67.2 ×10⁻² umol	143.6 ×10⁻² umol	30.9 ×10⁻² umol	11 ×10⁻² umol	72.6 ×10⁻² umol

From ChEMBL document CHEMBL1781892, “Microwave assisted synthesis and structure-activity relationship of 4-hydroxy-N'-[1-phenylethylidene]-2H/2-methyl-1,2-benzothiazine-3-carbohydrazide 1,1-dioxides as anti-microbial agents” (2011)
